Here are results for one compound from publication PMC4780262 (Bioorganic & medicinal chemistry, 2013).

Broadly, the IC50 is the concentration that gives 50% inhibition. A higher IC50 goes with lower potency.

In one test the target is PRMT3 (Homo sapiens, UniProt O60678). As to the kind of experiment: HMT selectivity assay. Type of test: biochemical.
Another test addresses PRMT5-MEP50 (Homo sapiens, UniProt O14744). As to the kind of experiment: HMT selectivity assay. The class given is biochemical.
The target of a further test is MLL1 complex (Homo sapiens, UniProt Q03164). As to the kind of experiment: HMT selectivity assay. Type of test: biochemical. In a few lines: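 Triplicate, 1 h at room temperature. Quenched with 7.5 M guanidine HCl; tritium read by Flashplate SPA. Normalised to no-compound and no-enzyme wells. IC50 from 100 nM–100 μM; Ki = IC50/2.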
A further test addresses EZH2 (PRC2 complex) (Homo sapiens, UniProt Q15910). The experiment in a line: HMT selectivity assay. Type of test: biochemical. Put shortly:
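Triplicate, 1 h at room temperature. Guanidine HCl quench, then Flashplate CPM. 100% = no compound; 0% = no enzyme. IC50 over 100 nM–100 μM; Ki = IC50/2.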

For another test, the target named is T1, EHMT2/G9a (Homo sapiens, UniProt Q96KQ7).
T1 sequence (Q96KQ7 1-1210): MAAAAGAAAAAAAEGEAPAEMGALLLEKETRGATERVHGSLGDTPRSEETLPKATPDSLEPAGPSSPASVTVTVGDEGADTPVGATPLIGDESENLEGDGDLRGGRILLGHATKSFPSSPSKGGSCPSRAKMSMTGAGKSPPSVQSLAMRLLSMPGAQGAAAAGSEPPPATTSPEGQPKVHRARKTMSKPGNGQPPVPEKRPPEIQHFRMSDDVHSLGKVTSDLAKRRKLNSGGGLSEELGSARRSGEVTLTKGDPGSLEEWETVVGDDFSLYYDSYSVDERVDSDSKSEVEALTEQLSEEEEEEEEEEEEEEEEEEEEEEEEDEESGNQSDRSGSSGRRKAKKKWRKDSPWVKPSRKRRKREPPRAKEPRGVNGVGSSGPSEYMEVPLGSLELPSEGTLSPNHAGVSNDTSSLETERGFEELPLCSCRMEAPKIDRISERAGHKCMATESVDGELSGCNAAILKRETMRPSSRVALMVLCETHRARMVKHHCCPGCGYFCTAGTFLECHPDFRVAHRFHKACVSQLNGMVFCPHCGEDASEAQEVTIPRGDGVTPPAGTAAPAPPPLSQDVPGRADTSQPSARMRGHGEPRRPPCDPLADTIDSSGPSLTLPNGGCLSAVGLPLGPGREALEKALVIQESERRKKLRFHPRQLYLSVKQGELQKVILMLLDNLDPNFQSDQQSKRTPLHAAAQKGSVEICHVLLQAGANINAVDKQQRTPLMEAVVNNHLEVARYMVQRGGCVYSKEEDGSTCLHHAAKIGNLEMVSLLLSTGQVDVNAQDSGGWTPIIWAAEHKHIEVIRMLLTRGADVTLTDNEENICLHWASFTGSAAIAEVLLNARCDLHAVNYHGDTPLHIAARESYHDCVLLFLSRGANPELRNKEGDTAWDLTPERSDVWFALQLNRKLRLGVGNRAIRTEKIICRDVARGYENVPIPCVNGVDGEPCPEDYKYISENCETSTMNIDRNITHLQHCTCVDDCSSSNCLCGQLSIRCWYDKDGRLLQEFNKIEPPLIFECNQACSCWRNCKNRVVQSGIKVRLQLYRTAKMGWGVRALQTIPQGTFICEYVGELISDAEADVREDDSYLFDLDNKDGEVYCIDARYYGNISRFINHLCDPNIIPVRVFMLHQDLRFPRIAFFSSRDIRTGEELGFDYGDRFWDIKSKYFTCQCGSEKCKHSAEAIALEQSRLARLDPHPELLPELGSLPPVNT
The experiment in a line: HMT selectivity assay. Type of test: biochemical. In a few lines: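 Triplicate reactions, 1 h, room temperature. Guanidine HCl stop; Flashplate SPA counts. Activity relative to no-compound (100%) and no-enzyme (0%). IC50 over 100 nM–100 μM; Ki = IC50/2.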

For a further test, the target named is T2, EHMT1/GLP (Homo sapiens, UniProt Q9H9B1).
T2 sequence (Q9H9B1 1-1298): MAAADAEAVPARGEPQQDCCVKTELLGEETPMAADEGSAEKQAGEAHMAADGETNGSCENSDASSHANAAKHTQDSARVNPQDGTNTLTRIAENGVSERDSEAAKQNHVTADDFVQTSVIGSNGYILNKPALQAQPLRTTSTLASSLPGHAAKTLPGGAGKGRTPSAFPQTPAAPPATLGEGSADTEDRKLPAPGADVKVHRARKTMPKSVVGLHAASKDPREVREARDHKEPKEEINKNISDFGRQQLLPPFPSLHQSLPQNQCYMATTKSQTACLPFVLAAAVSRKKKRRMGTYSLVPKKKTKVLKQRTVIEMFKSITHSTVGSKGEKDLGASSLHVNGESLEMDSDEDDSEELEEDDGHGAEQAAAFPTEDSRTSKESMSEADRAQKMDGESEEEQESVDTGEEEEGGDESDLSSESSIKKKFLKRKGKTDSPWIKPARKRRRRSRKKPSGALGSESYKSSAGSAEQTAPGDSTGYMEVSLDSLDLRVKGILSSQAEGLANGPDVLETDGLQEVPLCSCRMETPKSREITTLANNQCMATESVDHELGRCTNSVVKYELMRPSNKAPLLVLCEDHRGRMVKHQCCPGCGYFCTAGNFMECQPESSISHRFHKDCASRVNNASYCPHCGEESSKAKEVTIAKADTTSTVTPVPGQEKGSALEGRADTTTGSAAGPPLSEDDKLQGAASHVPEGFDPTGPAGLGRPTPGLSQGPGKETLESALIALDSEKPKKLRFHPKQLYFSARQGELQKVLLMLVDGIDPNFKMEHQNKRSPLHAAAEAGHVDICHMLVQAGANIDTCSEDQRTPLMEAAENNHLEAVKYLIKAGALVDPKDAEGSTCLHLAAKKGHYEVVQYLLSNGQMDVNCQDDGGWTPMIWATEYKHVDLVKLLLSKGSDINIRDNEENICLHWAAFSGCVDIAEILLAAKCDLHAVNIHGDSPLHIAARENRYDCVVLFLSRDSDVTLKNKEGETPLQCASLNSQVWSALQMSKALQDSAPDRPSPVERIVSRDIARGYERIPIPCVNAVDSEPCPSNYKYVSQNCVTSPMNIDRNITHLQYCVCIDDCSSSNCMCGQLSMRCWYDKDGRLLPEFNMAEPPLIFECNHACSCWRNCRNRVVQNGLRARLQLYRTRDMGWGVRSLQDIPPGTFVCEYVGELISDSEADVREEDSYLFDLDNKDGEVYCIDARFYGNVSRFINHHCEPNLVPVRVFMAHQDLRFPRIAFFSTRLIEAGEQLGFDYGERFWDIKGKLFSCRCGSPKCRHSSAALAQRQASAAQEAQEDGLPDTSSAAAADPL
As to the kind of experiment: HMT selectivity assay. Type of test: biochemical. In a few lines:
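Stopped with 7.5 M guanidine HCl, then Flashplate CPM. No compound = 100%, no enzyme = 0%. IC50 from 100 nM–100 μM; Ki = IC50/2.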

The target in a further test is SUV39H2 (Homo sapiens, UniProt Q9H5I1). The experiment in a line: HMT selectivity assay. The class given is biochemical. Put shortly:
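Triplicate reactions, 1 h at room temperature. Quenched with 7.5 M guanidine HCl; read as Flashplate CPM. Normalised to no-compound and no-enzyme wells. IC50 from 100 nM–100 μM; Ki = IC50/2.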

The target in a further test is T3, SETD7 (Homo sapiens, UniProt Q8WTS6).
T3 sequence (Q8WTS6 1-366): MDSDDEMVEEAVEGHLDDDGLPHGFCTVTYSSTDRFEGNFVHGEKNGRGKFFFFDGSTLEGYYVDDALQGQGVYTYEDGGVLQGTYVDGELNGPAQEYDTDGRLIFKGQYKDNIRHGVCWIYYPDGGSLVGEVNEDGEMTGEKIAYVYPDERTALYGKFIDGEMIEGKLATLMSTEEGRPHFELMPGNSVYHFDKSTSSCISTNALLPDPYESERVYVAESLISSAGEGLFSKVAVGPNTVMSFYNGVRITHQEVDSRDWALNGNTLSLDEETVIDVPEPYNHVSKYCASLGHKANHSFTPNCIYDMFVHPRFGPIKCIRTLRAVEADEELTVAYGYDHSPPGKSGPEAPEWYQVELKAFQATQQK
The experiment in a line: HMT selectivity assay. The class given is biochemical. In a few lines: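 Triplicate, room temperature, 1 h. Stopped with 7.5 M guanidine HCl; Flashplate CPM. Normalised to no-compound and no-enzyme controls. IC50 from 100 nM–100 μM; Ki = IC50/2.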

For a further test, the target named is T4, SETD8 (Homo sapiens, UniProt Q9NQR1).
T4 sequence (Q9NQR1 1-393): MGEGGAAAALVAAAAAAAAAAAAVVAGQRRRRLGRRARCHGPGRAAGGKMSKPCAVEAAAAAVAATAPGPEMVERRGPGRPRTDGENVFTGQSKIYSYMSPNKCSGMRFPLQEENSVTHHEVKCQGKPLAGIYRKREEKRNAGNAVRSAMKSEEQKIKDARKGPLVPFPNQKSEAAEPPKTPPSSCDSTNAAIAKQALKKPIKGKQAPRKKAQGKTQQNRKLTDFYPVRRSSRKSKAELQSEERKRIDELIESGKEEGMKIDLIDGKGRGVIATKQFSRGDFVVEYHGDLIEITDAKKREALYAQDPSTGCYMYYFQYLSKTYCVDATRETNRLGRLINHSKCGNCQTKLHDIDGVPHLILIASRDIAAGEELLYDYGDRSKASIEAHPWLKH
The experiment in a line: HMT selectivity assay. Type of test: biochemical. In a few lines: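 Triplicate, 1 h at room temperature. Guanidine HCl stop; Flashplate SPA CPM. No compound = 100%, no enzyme = 0%. IC50 over 100 nM–100 μM; Ki = IC50/2.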

The target of a further test is T5, haspin catalytic domain (Homo sapiens, UniProt Q8TF76).
T5 sequence (Q8TF76 484-798 limits assumed): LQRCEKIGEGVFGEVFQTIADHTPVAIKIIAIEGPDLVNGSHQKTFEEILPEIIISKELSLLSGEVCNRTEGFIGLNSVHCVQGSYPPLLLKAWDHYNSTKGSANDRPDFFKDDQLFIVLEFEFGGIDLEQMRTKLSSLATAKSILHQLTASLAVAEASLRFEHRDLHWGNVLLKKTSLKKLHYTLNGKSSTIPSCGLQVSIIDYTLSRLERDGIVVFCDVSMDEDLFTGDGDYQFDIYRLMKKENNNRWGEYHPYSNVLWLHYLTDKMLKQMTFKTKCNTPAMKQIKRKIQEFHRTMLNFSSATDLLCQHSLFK
As to the kind of experiment: Differential scanning fluorimetry on haspin catalytic domain. Type of test: binding. Particulars: 10 μM compound.

Chain of EZH2 (PRC2 complex) (Q15910 whole entry, species assumed): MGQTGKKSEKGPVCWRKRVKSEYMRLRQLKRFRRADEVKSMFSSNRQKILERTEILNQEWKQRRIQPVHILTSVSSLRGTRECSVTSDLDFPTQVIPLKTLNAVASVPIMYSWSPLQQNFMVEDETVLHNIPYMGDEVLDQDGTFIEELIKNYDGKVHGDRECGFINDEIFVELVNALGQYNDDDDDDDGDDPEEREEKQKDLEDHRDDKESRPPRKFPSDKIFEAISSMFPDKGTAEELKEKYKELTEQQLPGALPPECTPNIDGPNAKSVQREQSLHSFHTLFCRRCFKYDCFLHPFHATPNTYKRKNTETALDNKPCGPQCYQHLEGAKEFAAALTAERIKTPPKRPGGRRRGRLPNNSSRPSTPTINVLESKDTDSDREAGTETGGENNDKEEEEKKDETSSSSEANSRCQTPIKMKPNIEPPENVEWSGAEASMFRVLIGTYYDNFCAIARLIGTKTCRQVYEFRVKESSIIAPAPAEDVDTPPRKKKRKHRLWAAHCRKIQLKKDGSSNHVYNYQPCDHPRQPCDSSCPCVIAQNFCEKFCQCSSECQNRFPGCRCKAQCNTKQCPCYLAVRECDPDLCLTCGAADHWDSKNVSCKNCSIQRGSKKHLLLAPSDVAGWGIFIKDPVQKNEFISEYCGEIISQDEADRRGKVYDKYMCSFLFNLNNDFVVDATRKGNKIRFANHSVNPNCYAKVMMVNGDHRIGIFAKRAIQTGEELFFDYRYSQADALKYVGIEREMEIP
Chain of EZH2 (PRC2 complex) (O75530 whole entry partner, species assumed): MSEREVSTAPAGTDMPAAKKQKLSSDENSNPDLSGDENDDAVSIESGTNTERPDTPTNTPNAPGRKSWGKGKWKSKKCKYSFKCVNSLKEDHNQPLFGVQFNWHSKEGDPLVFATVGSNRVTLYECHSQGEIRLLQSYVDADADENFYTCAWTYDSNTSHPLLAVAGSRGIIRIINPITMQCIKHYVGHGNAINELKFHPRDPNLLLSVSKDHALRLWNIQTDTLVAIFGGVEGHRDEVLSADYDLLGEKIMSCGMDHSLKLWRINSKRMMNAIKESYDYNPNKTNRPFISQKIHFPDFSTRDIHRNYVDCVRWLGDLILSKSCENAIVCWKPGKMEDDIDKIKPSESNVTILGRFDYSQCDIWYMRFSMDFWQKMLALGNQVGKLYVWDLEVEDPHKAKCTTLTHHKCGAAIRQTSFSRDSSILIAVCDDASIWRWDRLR
Chain of EZH2 (PRC2 complex) (Q15022 whole entry partner, species assumed): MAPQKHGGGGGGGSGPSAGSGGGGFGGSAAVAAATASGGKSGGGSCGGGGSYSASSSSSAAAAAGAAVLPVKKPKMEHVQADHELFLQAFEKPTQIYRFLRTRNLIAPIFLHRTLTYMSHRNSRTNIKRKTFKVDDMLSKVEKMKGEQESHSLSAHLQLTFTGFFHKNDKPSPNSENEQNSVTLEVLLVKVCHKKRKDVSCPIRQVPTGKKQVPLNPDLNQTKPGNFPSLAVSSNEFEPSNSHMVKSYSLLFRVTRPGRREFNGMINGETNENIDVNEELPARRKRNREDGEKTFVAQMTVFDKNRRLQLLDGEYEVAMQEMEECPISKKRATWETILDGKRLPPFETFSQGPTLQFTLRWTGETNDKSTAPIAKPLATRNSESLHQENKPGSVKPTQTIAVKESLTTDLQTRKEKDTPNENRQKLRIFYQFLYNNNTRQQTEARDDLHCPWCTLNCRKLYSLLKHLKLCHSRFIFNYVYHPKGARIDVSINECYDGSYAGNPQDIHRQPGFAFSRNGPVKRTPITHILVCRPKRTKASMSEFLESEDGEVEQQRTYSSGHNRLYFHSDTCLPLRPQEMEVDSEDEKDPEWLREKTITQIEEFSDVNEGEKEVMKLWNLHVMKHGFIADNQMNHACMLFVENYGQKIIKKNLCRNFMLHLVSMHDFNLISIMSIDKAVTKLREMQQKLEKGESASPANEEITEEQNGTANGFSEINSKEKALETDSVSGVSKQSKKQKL
Chain of PRMT5-MEP50 (O14744 whole entry): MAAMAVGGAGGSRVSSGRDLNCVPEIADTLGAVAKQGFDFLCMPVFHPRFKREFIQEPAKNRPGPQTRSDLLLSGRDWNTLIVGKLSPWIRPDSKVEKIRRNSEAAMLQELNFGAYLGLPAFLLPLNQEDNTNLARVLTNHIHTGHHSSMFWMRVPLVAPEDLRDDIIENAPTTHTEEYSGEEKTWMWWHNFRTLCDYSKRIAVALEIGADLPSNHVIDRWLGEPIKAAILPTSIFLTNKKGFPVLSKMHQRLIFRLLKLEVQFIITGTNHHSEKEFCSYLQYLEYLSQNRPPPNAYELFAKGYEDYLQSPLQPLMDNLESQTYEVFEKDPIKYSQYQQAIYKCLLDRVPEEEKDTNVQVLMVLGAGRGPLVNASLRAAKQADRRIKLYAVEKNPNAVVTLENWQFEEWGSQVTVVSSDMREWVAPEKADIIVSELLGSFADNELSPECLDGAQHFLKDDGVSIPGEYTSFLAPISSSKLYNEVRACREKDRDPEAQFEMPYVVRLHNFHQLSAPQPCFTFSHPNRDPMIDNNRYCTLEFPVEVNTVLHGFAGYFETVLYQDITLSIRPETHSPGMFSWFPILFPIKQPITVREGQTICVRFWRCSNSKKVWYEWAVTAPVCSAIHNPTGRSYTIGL
Chain of PRMT5-MEP50 (Q9BQA1 whole entry partner): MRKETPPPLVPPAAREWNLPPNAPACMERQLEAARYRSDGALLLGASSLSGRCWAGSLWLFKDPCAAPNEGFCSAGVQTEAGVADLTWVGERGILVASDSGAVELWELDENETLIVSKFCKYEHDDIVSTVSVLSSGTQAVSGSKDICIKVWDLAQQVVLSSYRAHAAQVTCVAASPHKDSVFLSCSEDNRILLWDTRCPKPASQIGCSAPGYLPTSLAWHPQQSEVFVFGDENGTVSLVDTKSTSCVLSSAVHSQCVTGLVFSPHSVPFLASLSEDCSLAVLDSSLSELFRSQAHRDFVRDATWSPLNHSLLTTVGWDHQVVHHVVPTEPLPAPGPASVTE
Chain of MLL1 complex (Q9UBL3 whole entry): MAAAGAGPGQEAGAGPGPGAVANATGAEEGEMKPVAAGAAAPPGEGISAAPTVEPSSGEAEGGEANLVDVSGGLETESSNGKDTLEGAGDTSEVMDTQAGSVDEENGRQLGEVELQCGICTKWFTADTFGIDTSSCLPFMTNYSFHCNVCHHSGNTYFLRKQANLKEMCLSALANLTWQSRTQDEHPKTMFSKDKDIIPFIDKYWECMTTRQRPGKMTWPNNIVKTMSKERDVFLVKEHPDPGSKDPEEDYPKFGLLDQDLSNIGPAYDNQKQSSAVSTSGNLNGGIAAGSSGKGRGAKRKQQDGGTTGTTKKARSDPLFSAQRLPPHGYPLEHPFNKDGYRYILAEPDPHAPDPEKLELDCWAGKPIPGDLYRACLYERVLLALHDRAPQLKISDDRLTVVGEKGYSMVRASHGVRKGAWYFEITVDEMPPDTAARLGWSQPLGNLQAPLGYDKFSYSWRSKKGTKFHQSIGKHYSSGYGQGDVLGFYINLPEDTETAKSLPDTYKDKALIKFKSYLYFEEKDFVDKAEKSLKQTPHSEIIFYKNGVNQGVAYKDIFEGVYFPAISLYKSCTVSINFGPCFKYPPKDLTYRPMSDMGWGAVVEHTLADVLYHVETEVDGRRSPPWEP
Chain of MLL1 complex (Q03164 3745-3969): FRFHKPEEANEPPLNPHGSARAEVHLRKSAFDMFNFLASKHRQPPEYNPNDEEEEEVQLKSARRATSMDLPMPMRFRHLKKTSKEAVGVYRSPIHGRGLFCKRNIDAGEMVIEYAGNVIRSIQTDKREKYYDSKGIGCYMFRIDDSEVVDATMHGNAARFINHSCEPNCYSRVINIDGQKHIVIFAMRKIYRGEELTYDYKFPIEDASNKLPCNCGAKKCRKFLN
Chain of MLL1 complex (Q15291 whole entry, further chain): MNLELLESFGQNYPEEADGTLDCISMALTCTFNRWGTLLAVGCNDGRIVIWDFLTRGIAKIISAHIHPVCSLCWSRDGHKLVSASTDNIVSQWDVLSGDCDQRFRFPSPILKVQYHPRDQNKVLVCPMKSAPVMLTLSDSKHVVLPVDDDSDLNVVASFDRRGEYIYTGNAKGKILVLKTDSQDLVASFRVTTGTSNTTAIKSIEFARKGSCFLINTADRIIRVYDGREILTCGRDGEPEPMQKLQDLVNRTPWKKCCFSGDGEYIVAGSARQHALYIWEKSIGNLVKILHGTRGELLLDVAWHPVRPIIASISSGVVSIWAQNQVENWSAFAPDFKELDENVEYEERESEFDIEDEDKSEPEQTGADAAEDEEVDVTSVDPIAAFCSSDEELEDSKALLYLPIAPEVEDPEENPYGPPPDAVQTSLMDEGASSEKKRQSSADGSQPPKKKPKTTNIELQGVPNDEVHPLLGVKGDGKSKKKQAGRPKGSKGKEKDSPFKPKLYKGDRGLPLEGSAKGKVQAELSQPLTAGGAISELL
Chain of SUV39H2 (Q9H5I1 whole entry, species assumed): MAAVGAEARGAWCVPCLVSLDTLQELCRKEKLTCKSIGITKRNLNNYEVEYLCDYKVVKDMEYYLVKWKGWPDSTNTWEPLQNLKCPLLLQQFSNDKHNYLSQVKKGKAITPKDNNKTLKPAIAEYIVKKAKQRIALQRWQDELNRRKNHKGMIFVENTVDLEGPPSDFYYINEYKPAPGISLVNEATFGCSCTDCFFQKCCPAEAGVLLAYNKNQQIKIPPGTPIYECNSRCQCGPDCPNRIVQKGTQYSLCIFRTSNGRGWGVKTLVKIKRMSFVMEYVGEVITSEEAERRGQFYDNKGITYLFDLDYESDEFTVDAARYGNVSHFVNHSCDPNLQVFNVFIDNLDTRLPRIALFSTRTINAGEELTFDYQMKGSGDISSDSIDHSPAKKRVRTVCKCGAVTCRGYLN

In the case of `Nc1ncnc2c1c(Br)cn2[C@@H]1O[C@H](CSCC[C@H](N)C(=O)O)[C@@H](O)[C@H]1O` [BrSAH, N7-Bromo-deaza-S-adenosyl-L-homocysteine], the IC50 against PRMT3 and at PRMT5-MEP50 was 2000 nM each time. Further, the “times less active against PRMT3 than DOT1L” value on PRMT3 (IC50 ratio versus DOT1L) is recorded as “about 25”. Further, at PRMT5-MEP50 (IC50 ratio versus DOT1L), the “times less active against PRMT5 than DOT1L” value is listed as “about 25”. Besides, at MLL1 complex, the “activity against MLL” value was “inactive”. The Ki entry at MLL1 complex (MLL, compound 100 nM to 100 μM, SAM = Km) is listed as “No inhibition”; at EZH2 (PRC2 complex) (PRC2, compound 100 nM to 100 μM, SAM = Km) it was “No inhibition”; on EHMT2/G9a (G9a, compound 100 nM to 100 μM, SAM = Km) it was “No inhibition”; on EHMT1/GLP (EHMT1, compound 100 nM to 100 μM, SAM = Km), “No inhibition”; on SUV39H2 (SUV39H2, compound 100 nM to 100 μM, SAM = Km), “No inhibition”; on SETD7 (SETD7, compound 100 nM to 100 μM, SAM = Km), “No inhibition”. The Ki result at SETD8 (SETD8, compound 100 nM to 100 μM, SAM = Km) is given as “No inhibition”. Further, at EZH2 (PRC2 complex), the “activity against EZH2 (present in the PRC2 complex)” value is “inactive”. Besides, the “activity against EHMT2/G9a” value on EHMT2/G9a is “inactive”. Moreover, the “activity against EHMT1/GLP” value at EHMT1/GLP was “inactive”. Further, the “activity against SUV39H2” value on SUV39H2 was “inactive”. The “activity against SETD7” value at SETD7 is “inactive”. For the same compound, the “activity against SETD8” value on SETD8 was “inactive”. In addition, the “binding to the haspin catalytic domain by differential scanning fluorimetry” value at haspin catalytic domain is “no binding”.
